Source: paper PMC10832541 (Microbial Biotechnology, 2024)
In brackets after ≈: the same amount, converted by molar mass. Entries after “also recorded” stand apart in the source; their conditions may differ.

What was measured:
[1] = in water, compared with NOS‐R at pH 6.0; ref Zhao et al., 2023; cited from earlier work
Enterococcus faecium = assay: In vitro antibacterial activity; format: cell-based; settings: Enterococcus faecium strains; CLSI guidelines; range over strains
Enterococcus faecalis = assay: In vitro antibacterial activity; format: cell-based; settings: Enterococcus faecalis strains; CLSI guidelines; range over strains
MRSA infection = assay: In vivo protection of mice infected with MRSA; settings: data not shown
MRSA = assay: In vitro antibacterial activity; format: cell-based, methicillin‐resistant Staphylococcus aureus; settings: MRSA strains; CLSI guidelines; range over strains
[2] = Aqueous solubility at pH 5.0 to 7.0; format: physicochemical; settings: pH 6, water
Outline: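 Test compound quantified by HPLC against a standard curve (31.25–1000 ng/mL), with linear regression of peak area against concentration. Aqueous solubility was determined in solutions of pH 5.0 to 7.0, following a previously described method.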

[3] = test system: MRSA, MRSE, Enterococcus faecalis and Enterococcus faecium; assay: In vitro antibacterial activity, MIC range over all tested pathogens; format: cell-based; settings: E. faecalis and E. faecium strains
MRSE = assay: In vitro antibacterial activity; format: cell-based, methicillin‐resistant Staphylococcus epidermidis; settings: MRSE strains; CLSI guidelines; range over strains
SrGT822 = assay: Substrate spectrum of SrGT822; format: biochemical, Streptomyces sp. 147326; settings: dTDP‐L‐rhamnose as donor; LC-MS analysis; products not purified
Outline: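 SrGT822 from Streptomyces sp. 147326 carried a C-terminal His-tag in pET22b(+). It was expressed in E. coli BL21(DE3) with 0.5 mM IPTG at 20°C for 12 h and purified by nickel affinity. Seventeen compounds from various classes were tested as acceptors, with dTDP-L-rhamnose as donor, under the optimized reaction parameters.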

| Molecule | aqueous solubility [1] [µg/mL] | MIC (Enterococcus faecium) [µg/mL] | MIC (Enterococcus faecalis) [µg/mL] | in vivo protection against MRSA infection (MRSA infection) | MIC (MRSA) [µg/mL] | solubility [2] [µg/mL] | MIC values against all the tested pathogens [3] [µg/mL] | MIC (MRSE) [µg/mL] | conversion rate (monorhamnosylation as a substrate of SrGT822) (SrGT822) |
| --- | --- | --- | --- | --- | --- | --- | --- | --- | --- |
| C=C(NC(=O)c1csc(-c2nc3c(cc2O)-c2nc(cs2)C(=O)NC(C(C)O)C(=O)N/C(=C\C)c2nc(cs2)C(=O)NC2CC(O)C(=O)OCc4cccc5[nH]c(c(C)c45)C(=O)SCC(NC(=O)c4csc2n4)c2nc-3cs2)n1)C(N)=O (stereo not shown) [NOS, Nosiheptide] | 0.0283 (≈ 0.0232 µM) | 0.0078 to 0.0156 | 0.0078 to 0.0156 | – | – | – | – | – | – |
| C=C(NC(=O)c1csc(-c2nc3c(cc2O[C@@H]2O[C@@H](C)[C@H](O)[C@@H](O)[C@H]2O)-c2nc(cs2)C(=O)NC(C(C)O)C(=O)N/C(=C\C)c2nc(cs2)C(=O)NC2CC(O)C(=O)OCc4cccc5[nH]c(c(C)c45)C(=O)SCC(NC(=O)c4csc2n4)c2nc-3cs2)n1)C(N)=O (stereo partly shown) [NOS‐R] | – | 0.0078 to 0.0156 | 0.0078 to 0.0156 | new protective effect against MRSA infection in mice; also recorded: potential in vivo protection | 0.03125 to 0.0625 | 0.526 (≈ 0.384 µM) | 0.0078 to 0.0625 | 0.03125 to 0.0625 | – |
| nocathiacin I [compound 17] | – | – | – | – | – | – | – | – | below 60% |
| CN[C@H](CC(C)C)C(=O)N[C@H]1C(=O)N[C@@H](CC(N)=O)C(=O)N[C@H]2C(=O)N[C@H]3C(=O)N[C@H](C(=O)N[C@H](C(=O)O)c4cc(O)cc(O)c4-c4cc3ccc4O)[C@H](O)c3ccc(c(Cl)c3)Oc3cc2cc(c3O[C@@H]2O[C@H](CO)[C@@H](O)[C@H](O)[C@H]2O[C@H]2C[C@](C)(N)[C@H](O)[C@H](C)O2)Oc2ccc(cc2Cl)[C@H]1O [Vancomycin] | – | 1 to 2 | 1 to 2 | – | 0.25 to 2 | – | 0.125 to 2 | 0.125 to 1 | – |
